MrgX1 agonist – agonists of human MrgX1 receptor, primary screen, HEK293 cells, Fluo-4 calcium flux. Mas-related G-protein coupled receptor member X1 (Homo sapiens), Q96LB2. Fluo-4 calcium fluorescence, agonist mode; hits give high values. B-score at 10 µM. actives 0.44% (n = 310,000);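 active = calcium response B-score plate-corrected fluorescence ratio at least 3 library SD, with starting fluorescence B-score inside 5 SD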
Target sequence (Q96LB2 whole entry, looked up): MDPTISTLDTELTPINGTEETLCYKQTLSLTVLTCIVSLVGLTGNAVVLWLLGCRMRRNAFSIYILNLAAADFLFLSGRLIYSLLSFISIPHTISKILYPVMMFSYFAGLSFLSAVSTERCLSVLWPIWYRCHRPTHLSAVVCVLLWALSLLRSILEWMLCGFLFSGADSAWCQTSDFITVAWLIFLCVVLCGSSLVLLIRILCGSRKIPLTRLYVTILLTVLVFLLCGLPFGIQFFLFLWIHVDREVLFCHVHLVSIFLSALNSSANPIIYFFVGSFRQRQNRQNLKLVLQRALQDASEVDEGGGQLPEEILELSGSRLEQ
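Test system: HEK293 cells stably expressing human MrgX1 receptor; Input: fifteen thousand cells per well; Dosing: compound delivered in addition one of three; Schedule: overnight seeding, then 1 h dark dye loading; Technique: Fluo-4 NW calcium fluorescence; Measure: B-scored fluorescence response ratio; Controls: positive and negative controls per plate.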
MrgX1 antag – antagonists of human MrgX1 receptor, primary screen, HEK293 cells, Fluo-4 calcium flux. Mas-related G-protein coupled receptor member X1 (Homo sapiens), Q96LB2. BAM8-22 antagonism; hits give low values. B-score at 10 µM. actives 1.3% (n = 310,000);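 active = calcium-response B-score plate-corrected more than 3 library SD below zero, starting fluorescence within 5 deviations, no agonist response on first addition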;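 also: peak minus trough fluorescence over baseline after final BAM8-22 challenge near maximal dose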
MrgX1 PAM – positive allosteric modulators of MrgX1, primary screen, HEK293 cells, Fluo-4 calcium flux; actives 0.63% (n = 310,000); AID 588675, 2011; FDSS; hits give high values; Mas-related G-protein coupled receptor member X1 (Homo sapiens), Q96LB2; B-score at 10 µM;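 active = plate-corrected calcium response at least 3 library SD above typical, normal starting fluorescence, not activating the receptor alone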;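 also: compound read alongside a low EC10 to EC30 dose of BAM8-22 agonist; peak minus trough fluorescence over baseline measured at the second addition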
RGS4 block – RGS4 inhibitors, primary screen, cell-based, HEK293 M3R inducible RGS4, calcium flux; Fluo-4 calcium flux; hits give high values; triggered by carbachol at its EC20; AID 463165, 2010; B-score at 10 µM; actives 0.45% (n = 310,000);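 active = B-score, a plate-corrected calcium signal, over three deviations above library mean, with baseline fluorescence within five deviations of library mean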;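 also: RGS4 expression induced by doxycycline in cells with stable M3 receptor; B-score is computed from the integrated fluorescence ratio over baseline after carbachol; higher B-score means a larger calcium signal and so more RGS4 inhibition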
Target sequence (P49798 whole entry, looked up): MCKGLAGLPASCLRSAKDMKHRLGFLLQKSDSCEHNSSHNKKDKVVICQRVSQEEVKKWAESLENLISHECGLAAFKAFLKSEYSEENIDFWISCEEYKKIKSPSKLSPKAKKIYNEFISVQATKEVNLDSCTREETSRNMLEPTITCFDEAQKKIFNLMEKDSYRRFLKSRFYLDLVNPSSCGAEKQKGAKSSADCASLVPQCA
RGS4 pot – RGS4 potentiators or activators, primary screen, cell-based, HEK293 M3R inducible RGS4, calcium flux; AID 463111, 2010; actives 0.92% (n = 310,000); carbachol calcium flux Fluo4; hits give low values; B-score at 10 µM;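 active = B-score of the integrated calcium signal more than 4 SD below the library mean, with starting fluorescence not abnormally high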;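 also: negative B-score means reduced calcium response which marks RGS4 activation or potentiation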
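Test system: HEK293 cells with stable M3R and inducible RGS4; also added: carbachol at ECmax as muscarinic agonist stimulus; schedule: dye loading 30 min 37 °C, buffer rest 30 min RT; technique: kinetic calcium fluorescence imaging with Fluo4-AM dye, 2 µM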
MrgX1 allo conf – MrgX1 positive allosteric modulators, duplicate retest, confirmation, HEK293 cells, Fluo-4 calcium flux; shares compounds with MrgX1 PAM; Fluo-4 calcium fluorescence, FDSS; activation (ratio percentage), % at 10 µM; actives 13% (n = 1,200); AID 602413, 2012;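 active = ratio at least 3 SD above the weak peptide control, stable starting fluorescence, no direct agonism earlier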;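 also: compound followed by low BAM8-22 agonist challenge near EC20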
HEK293 Ca flux – nonspecific calcium signal in parental HEK293, confirmation, counter-screen for MrgX1 antagonist project, parental HEK293 cells, Fluo-4 calcium flux; Fluo-4 calcium fluorescence, FDSS; actives 2% (n = 4,000); fluorescence ratio F(max-min)/F0 at 10 µM; shares compounds with MrgX1 antag;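 active = duplicate-averaged calcium fluorescence ratio at least three times the standard deviation of buffer wells, a nonspecific response in parental cells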
HEK293 Ca counter – calcium response in parental HEK293 cells, primary screen, counter-screen for MrgX1 allosteric activator project, cell-based, Fluo-4 calcium flux, duplicate; shares compounds with MrgX1 antag; Fluo-4 fluorescence ratio; hits give high values; fluorescence ratio F(max-min)/F0 at 10 µM; actives 0.4% (n = 4,000);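 active = calcium fluorescence ratio, averaged over duplicates, at least 3 SD of the buffer-well ratio, meaning a nonspecific response in receptor-free cells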;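 also: untransfected parental HEK293 lacking MrgX1 used as counterscreen for MrgX1 allosteric activators; fluorescence change taken during the second addition on a kinetic imager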
HEK293 Ca cntr2 – calcium response in parental HEK293 cells, primary screen, counter-screen for MrgX1 agonist project, cell-based, Fluo-4 calcium flux, duplicate, agonist mode | shares compounds with MrgX1 antag | Fluo-4 calcium fluorescence (FDSS); hits give high values | fluorescence ratio F(max-min)/F0 at 10 µM | actives 8.7% (n = 4,000);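 active = calcium fluorescence ratio at least three times the spread of buffer wells, meaning a non-specific response in parental cells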
* = called active by the depositor. Hits are enriched below; roughly 3.5% of the tested compounds scored in any of these assays.

For CCN(CC)CCNC(=O)c1ccc(NC(C)=O)cc1 the results were MrgX1 agonist inactive, MrgX1 antag inactive, MrgX1 PAM inactive, RGS4 block inactive and RGS4 pot inactive.
Screening CC1CCN(C(=O)COc2ccc3ccccc3c2Br)CC1 returned MrgX1 agonist inactive, MrgX1 antag inactive, MrgX1 PAM 6.5*, RGS4 block inactive, RGS4 pot inactive, MrgX1 allo conf inactive, HEK293 Ca flux inactive, HEK293 Ca counter inactive and HEK293 Ca cntr2 inactive.
Screening COc1ccc(CC(=O)Nc2cc(=O)n(C)c(=O)n2C)cc1OC returned MrgX1 agonist inactive, MrgX1 antag inactive, MrgX1 PAM 6.6*, RGS4 block inactive, RGS4 pot inactive, MrgX1 allo conf inactive, HEK293 Ca flux inactive, HEK293 Ca counter inactive and HEK293 Ca cntr2 inactive.
For N#Cc1ccsc1NC(=O)CCc1ccccc1 the results were MrgX1 agonist inactive, MrgX1 antag inactive, MrgX1 PAM inactive, RGS4 block inactive and RGS4 pot inactive.
N=C1/C(=C/c2ccc(OCc3ccccc3F)cc2)C(=O)N=C2SC(CC(=O)N3CCOCC3)=NN12 was read as MrgX1 agonist inactive, MrgX1 antag inactive, MrgX1 PAM 35*, RGS4 block inactive, RGS4 pot inactive, MrgX1 allo conf 21%*, HEK293 Ca flux inactive, HEK293 Ca counter inactive and HEK293 Ca cntr2 inactive.
CCCCCc1cc(O)c2c(C)cc(=O)oc2c1 was read as MrgX1 agonist inactive, MrgX1 antag inactive, MrgX1 PAM inactive, RGS4 block inactive and RGS4 pot inactive.
For CC1(C)CC2CC(C)(CN2c2ncnc3ccccc23)C1 (stereo unspecified) the results were MrgX1 agonist inactive, MrgX1 antag inactive, MrgX1 PAM 25*, RGS4 block inactive, RGS4 pot inactive, MrgX1 allo conf 25%*, HEK293 Ca flux inactive, HEK293 Ca counter inactive and HEK293 Ca cntr2 inactive.
`CC(=Nc1ccc(O)cc1)c1sc2ccccc2c1O` gave MrgX1 agonist inactive, MrgX1 antag inactive, MrgX1 PAM 39*, RGS4 block inactive, RGS4 pot inactive, MrgX1 allo conf inactive, HEK293 Ca flux inactive, HEK293 Ca counter inactive and HEK293 Ca cntr2 inactive.
For CCc1ccc2c(c1)[C@H]1OCC[C@H]1[C@@H](c1cccs1)N2 the results were MrgX1 agonist inactive, MrgX1 antag inactive, MrgX1 PAM 9.5*, RGS4 block inactive, RGS4 pot inactive, MrgX1 allo conf inactive, HEK293 Ca flux inactive, HEK293 Ca counter inactive and HEK293 Ca cntr2 inactive.
Screening Fc1cccc2sc(Nc3nnc(-c4ccco4)o3)nc12 returned MrgX1 agonist inactive, MrgX1 antag inactive, MrgX1 PAM 12*, RGS4 block inactive, RGS4 pot inactive, MrgX1 allo conf inactive, HEK293 Ca flux inactive, HEK293 Ca counter inactive and HEK293 Ca cntr2 inactive.
Cc1cc(C(=O)Nc2ccc3nc(C)sc3c2)c2ccccc2n1 was read as MrgX1 agonist inactive, MrgX1 antag inactive, MrgX1 PAM inactive, RGS4 block inactive and RGS4 pot inactive.
`CCCNC(=O)CN1CCC(c2nc3ccccc3[nH]2)CC1` gave MrgX1 agonist inactive, MrgX1 antag inactive, MrgX1 PAM 12*, RGS4 block inactive, RGS4 pot inactive, MrgX1 allo conf inactive, HEK293 Ca flux inactive, HEK293 Ca counter inactive and HEK293 Ca cntr2 inactive.
C=CCn1c(C)nnc1SCC(=O)N1CCN(S(=O)(=O)c2ccccc2)CC1 was read as MrgX1 agonist inactive, MrgX1 antag inactive, MrgX1 PAM inactive, RGS4 block inactive and RGS4 pot inactive.
For Cc1ccc(C)c(C(=O)CCC(=O)NCc2ccc(Cl)cc2)c1 the results were MrgX1 agonist inactive, MrgX1 antag inactive, MrgX1 PAM inactive, RGS4 block inactive and RGS4 pot inactive.
For COc1ccccc1NC(=O)c1ccc(NS(=O)(=O)c2ccc(F)c(F)c2F)cc1 the results were MrgX1 agonist inactive, MrgX1 antag inactive, MrgX1 PAM 36*, RGS4 block inactive, RGS4 pot inactive, MrgX1 allo conf 28%*, HEK293 Ca flux inactive, HEK293 Ca counter inactive and HEK293 Ca cntr2 inactive.
For COC(=O)c1ccccc1S(=O)(=O)NCc1nc2nc(C)cc(C)n2n1 the results were MrgX1 agonist inactive, MrgX1 antag inactive, MrgX1 PAM inactive, RGS4 block inactive and RGS4 pot inactive.
O=C(Cc1cn2ccsc2n1)Nc1nc2c(s1)CN(Cc1ccccc1)CC2 was read as MrgX1 agonist inactive, MrgX1 antag inactive, MrgX1 PAM inactive, RGS4 block inactive and RGS4 pot inactive.
For CCn1ccnc1CN1CCN(CC(C)C)C(CCO)C1 (stereo unspecified) the results were MrgX1 agonist inactive, MrgX1 antag inactive, MrgX1 PAM inactive, RGS4 block inactive and RGS4 pot inactive.
For COCc1cc(Sc2ccc(Br)cc2)nc(-c2ccccc2)n1 the results were MrgX1 agonist inactive, MrgX1 antag inactive, MrgX1 PAM 8.9*, RGS4 block inactive, RGS4 pot inactive, MrgX1 allo conf inactive, HEK293 Ca flux inactive, HEK293 Ca counter inactive and HEK293 Ca cntr2 inactive.
OC(CN1CCCCCC1)CN(c1ccccc1)c1ccccc1 (stereo unspecified) was read as MrgX1 agonist inactive, MrgX1 antag inactive, MrgX1 PAM inactive, RGS4 block inactive and RGS4 pot inactive.

Source: PubChem BioAssay
